Screening data (PubChem BioAssay)
STAT3 inh – inhibitors of IL-6 induced STAT3 signaling | inhibition, % at 5.5 µM | actives 0.89% (n = 190,000) | U3A cells, IL-6 STAT3-luciferase reporter, luminescence; host cell line lacks STAT1;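 active = inhibition above the mean inhibition across all screened compounds plus 3 SD, cut at about 44% in these data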
PPC-1+TRAIL kill – compounds killing PPC-1 cancer cells with TRAIL present (potentiator screen, no TRAIL-free arm) | actives 0.41% (n = 220,000) | PPC-1 cells + TRAIL, ATPLite viability luminescence | cell killing (% activity), % at 4 µM or 5 µM;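 active = cell killing above 50% in the first pass at 4 µM, then a duplicate retest at 5 µM averaging 50% or more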
HSP90 inh – HSP90 refolding inhibition in rabbit reticulocyte lysate | inhibition, % at 5.6 µM | luciferase refolding luminescence, 3 h | actives 0.91% (n = 290,000);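 active = inhibition above the screen-wide mean plus 3 SD, computed separately per campaign, cut at about 16% in these data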;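 also: inhibitors lower the luminescence because luciferase stays unfolded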
STAT3 activator – STAT3 signaling activation; actives 0.91% (n = 190,000); AID 871; activation (% of control), % at 5.6 µM; U3A cells, IL-6 STAT3-luciferase reporter, luminescence; 100% = signal with IL-6 EC80 alone;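 active = activation above the screen-wide mean of compound activation plus 3 SD, cut at about 130% in these data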
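Test system: STAT3-luciferase reporter U3A cells; Detection: reporter luminescence signal; Times: 1 h compound pre-exposure, 6 h IL-6 stimulation, 37 °C; Benchmarks: IL-6-only high control; Also added: IL-6 stimulus at 33 ng/mL final.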
TRAIL sens C8 – caspase-8 TRAIL sensitization; inhibition (viability loss, TRAIL sensitization), % at 10 µM; NB7+C8 cells + TRAIL, ATPlite viability luminescence; actives 1% (n = 360,000);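 active = compounds causing at least 50% loss of cell viability in the single-dose screen, relative to plate controls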
STAT1 blocker – reduces IFN-gamma driven STAT1 reporter signal; actives 0.35% (n = 200,000); AID 920; NIH 3T3 STAT1-luciferase reporter, luminescence; inhibition, % at 5.5 µM;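 active = inhibition above a set limit, the mean inhibition across all tested compounds plus 3 SD, cut at about 34% in these data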
A number is an active result; n = inactive; x = no result shown. In the library only some 2.3% were active in any assay of this set; here they are far more common.

SMILES | STAT3 inh | PPC-1+TRAIL kill | HSP90 inh | STAT3 activator | TRAIL sens C8 | STAT1 blocker
FC(F)(F)c1cccc(Sc2nc(-c3ccccc3)nnc2C(F)(F)F)c1 | n | n | n | n | 51.0 | n
Cc1cc(NC(=O)c2ccc3c(c2)OCO3)no1 | n | n | n | n | 50.8 | n
O=C(c1cc2ccccc2[nH]1)N1CCOCC1 | n | n | n | 135 | n | n
O=C(O)c1ccc(S(=O)(=O)NN=Cc2c[nH]c3ccccc23)cc1 | x | x | x | x | n | x
CCOc1ccccc1/C=N/Nc1nc2c(N)ncnc2n1[C@H]1O[C@@H](CO)[C@H](O)[C@@H]1O | x | n | n | x | n | x
O=C(/C=C/NNC(=O)c1ccccc1)c1ccc([N+](=O)[O-])cc1 | n | n | n | n | 50 | n
Cc1c(CC(=O)NCC(=O)NCC(=O)O)c(=O)oc2cc3c(cc12)CCC(C)(C)O3 | x | x | n | x | n | x
CC(C)(C)c1ccc(-c2noc(CCC(N)=O)n2)cc1 | n | n | n | n | n | n
CC1C(=O)N(Cc2cn(CCC3OCCCO3)nn2)CCS(=O)(=O)N1Cc1ccc(-c2ccc(Cl)nc2)cc1 (stereo not given) | x | x | x | x | n | x
C1=C(c2cccc3ccccc23)N2CCN=C2S1 | n | n | n | 150 | n | n
CCCCc1nnc(SCC(=O)NC2CCCCC2)n1C | x | x | n | x | n | x
COC1=CC(=O)c2ccccc2C1=O | x | x | x | x | 88 | x
CN(C(=O)c1ccc(NC(=O)Cc2cccc(NC(=O)C3CCCN(S(=O)(=O)c4cccc([N+](=O)[O-])c4)C3)c2)cc1)C1CC1 (stereo not given) | x | x | x | x | 53.8 | x
O=[N+]([O-])c1ccc(-c2nc(C(Cl)Cl)c3ccccc3n2)cc1 | x | n | n | x | 59.9 | x
CNc1nc(-c2ccc3c(c2)CCN3C(=O)c2cccc(F)c2)cs1 | x | n | n | x | n | x
CCCCOC(=O)CSC1=C(C#N)C(c2ccccc2OCC)C(C#N)C(=O)N1 (stereo not given) | n | n | n | n | n | n
Cc1ccc(O)c(N=Cc2sc3ccccc3c2Cl)c1 | n | n | n | n | n | n
C=C(C)c1cc2c(ccc3ccc(=O)oc32)o1 | x | x | x | x | 86.7 | x
Cc1cccnc1Nc1nc(-c2ccc(O)cc2)cs1 | n | n | n | n | n | n
CCc1ccc2nc(N(CCCN(C)C)C(=O)c3ccc(C(=O)c4ccccc4)cc3)sc2c1 | x | x | n | x | 62 | x
CN(C(=O)c1ccccc1-c1ncc[nH]1)C1CCCN(Cc2ccccc2F)C1 (stereo not given) | x | x | n | x | n | x
O=C(O)c1cccc(COc2ccc(CO)cc2Cl)c1 | x | n | x | x | 66.8 | x
COc1ccc(C(=O)Nc2ccccc2C(N)=O)cc1 | n | n | n | n | 52 | n
O=c1cc(-c2c(F)c(F)c(F)c(F)c2F)oc2ccccc12 | n | n | n | n | 76.6 | n
CC1CCCCN1S(=O)(=O)c1ccc(C(=O)N(CCCN(C)C)c2nc3ccc(Br)cc3s2)cc1 (stereo not given) | x | x | n | x | 55 | x
SMILES | STAT3 inh | PPC-1+TRAIL kill | HSP90 inh | STAT3 activator | TRAIL sens C8 | STAT1 blocker
COc1cc(/C=N/NC(=O)c2cc(-c3c(C)nn(-c4ccccc4)c3C)n[nH]2)ccc1O | n | n | n | 236 | n | n
O=C(Nc1cccc(-c2ccc(N3CCCCC3)nn2)c1)C(F)(F)F | x | x | n | x | 89 | x
Cc1ccc(S(=O)(=O)Nc2cncnc2NS(=O)(=O)c2ccc(C)cc2)cc1 | x | x | x | x | n | x
COc1ccccc1C(=O)NCCC(=O)Nc1nc2ccccc2[nH]1 | x | x | x | x | n | x
O=C(Nc1cccc(-c2cn3cccnc3n2)c1)c1ccc(Br)o1 | n | n | n | n | n | n
COc1c(Cl)cccc1-c1cn2ccccc2n1 | x | n | n | x | 73.3 | x
CCCCCCCNC(=O)C1(CC2CC(c3cccc(Br)c3)=NO2)CCNCC1 (stereo not given) | x | x | n | x | 87 | x
CCOc1ccc(NC(=O)c2ccccc2OC)cc1 | n | n | n | 133 | n | n
COc1ccc(-c2nc3c([nH]2)c(=O)n(C)c(=O)n3C)c(OC)c1 | n | n | n | 134 | n | n
Cc1ccc(-c2cc(C(=O)N3CCCC(C(F)(F)F)C3)c3ccccc3n2)o1 (stereo not given) | x | x | x | x | n | x
COc1ccc(S(=O)(=O)N2CCC(O)(c3cccnc3)CC2)cc1OC | n | x | n | n | n | n
COCCCNC(=O)c1cc(C(=O)Cc2ccccc2)c[nH]1 | n | n | n | n | n | n
NS(=O)(=O)c1ccc(CCNC(=O)C2CCN(C(=O)Nc3ccccc3)CC2)cc1 | x | x | x | x | n | x
CCc1ccc(S(=O)(=O)Nc2c(C)nn(C)c2C)cc1 | n | n | n | n | n | n
C(=N\N=C\c1ccccc1)/c1ccccc1 | n | n | n | n | n | n
O=C(N/N=C/c1ccc[nH]1)c1ccc(COc2cccc3cccnc23)cc1 | 70 | n | n | n | 63 | n
CCc1nc2ccc(C(=O)Nc3ccc(C(=O)N(C)C)cc3)cn2c1N(C)CCCc1ccccc1 | x | x | x | x | n | x
O=C(CCN1C(=O)S/C(=C/c2ccc(F)cc2)C1=O)Nc1ccc(O)c(C(=O)O)c1 | x | x | n | x | n | x
Cc1cc(NC(=O)c2ccc(COc3ccc(Cl)c(C)c3)o2)no1 | n | n | n | n | n | n
O=C(Nc1ccccc1Cl)N1CCN(c2ncccn2)CC1 | n | n | n | n | n | n
CCOc1ccc(/C=C/C(=O)Nc2cccc(C(C)=O)c2)cc1 | n | n | n | n | 55 | n
COc1ccc(C2c3ccc4ccccc4c3Oc3ncn(CCCN(C)C)c(=N)c32)cc1 (stereo not given) | x | x | n | x | 58 | x
CCOC(=O)C1=C(CC)Nc2ccccc2N/C1=N\S(=O)(=O)c1cccc(C(C)=O)c1 | x | x | x | x | n | x
COc1ccc(CC(=O)Nc2cccc(C(C)=O)c2)cc1S(=O)(=O)N1CCOCC1 | x | x | x | x | n | x
COc1ccc(NC(=O)c2c(Cl)n(C)c3ccccc23)cc1 | n | n | n | 144 | n | n
SMILES | STAT3 inh | PPC-1+TRAIL kill | HSP90 inh | STAT3 activator | TRAIL sens C8 | STAT1 blocker
CCOc1ccc(N=C2SC(C(=O)Nc3ccccc3C#N)C(N)=C2C(=O)Nc2ccc(Cl)cc2)cc1 (stereo not given) | n | n | n | n | n | n
O=C(c1ccco1)N1CCN(C(=O)c2cc(-c3ccccn3)nc3ccc(Cl)cc23)CC1 | n | n | n | 135 | n | n
CCOC(=O)N1CCN(C(=O)c2cccc(N3C(=O)NC4CC3(C)Oc3ccc(Cl)cc34)c2)CC1 (stereo not given) | x | x | n | x | n | x
Cc1c(C(=O)OCC(=O)NC2CCCCC2)oc2ccccc12 | x | x | x | x | n | x
N#C/C(=C\c1cccc(Br)c1)C(=O)N1CCCCC1 | x | x | 17 | x | n | x
COc1ccc(C(=O)Nc2ccccc2C(=O)Nc2ccccc2C(=O)O)cc1 | x | x | n | x | 59 | x
COc1ccccc1N/N=C/c1ccc2c(c1)OCO2 | 72 | n | n | n | n | 51
CCOC(=O)c1[nH]c2ccccc2c1N=CN(C)C | n | x | n | n | n | n
CN(C)C(=O)N1CCN(c2nc(-c3ccccc3)cs2)CC1 | x | x | n | x | 58 | x
Cc1cccc(-n2ncc3c(NC4CCCCC4)ncnc32)c1 | n | n | n | n | 73 | n
O=C(C[C@H]1C[C@H](C(=O)N2CCCCC2)[C@@]2(CCc3ccccc3)c3[nH]c4ccc(Cl)cc4c3CCN2C1=O)NCCc1ccccn1 | x | x | x | x | n | x
